Results reported in ChEMBL document CHEMBL3877264, “Quinolidene-rhodanine conjugates: Facile synthesis and biological evaluation” (Eur J Med Chem, 2017).
Converted amounts (≈) assume the structure as drawn.

Columns and labels:
Bacillus subtilis [1] = test: Antibacterial activity against Bacillus subtilis NCIM 2079 measured after 12 hrs; format: functional; settings: NCIM 2079, 12 h
Outline: (§1)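 Bacteria grown in LB at 37 °C and 180 rpm to OD 1. Compounds added to wells, then 0.1% inoculum of 1 OD culture (620 nm). Growth read as OD at 620 nm after 8 h for gram-negative and after 12 h for gram-positive strains.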

[2] = tested on: Mycobacterium tuberculosis; test: Growth inhibition of Mycobacterium tuberculosis H37Ra ATCC 25177 at dormant stage at 50 ug/ml measured after 12 days by XTT dye based two fold dilution method relative to control; format: functional; settings: H37Ra ATCC 25177, 288 h, read-out: GI
Outline: (§2)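 MTB H37Ra was grown in Dubos medium, then exposed in Mycobacterium pheli minimal medium (pH 6.6) to compounds dissolved in DMSO. The assay ended on day 8 (active) or day 12 (dormant). Viable cells were measured by XTT reduction menadione assay at 470 nm, blank-corrected, relative to vehicle control. Triplicates were expressed as mean ± SD. MIC came from dose-response curves.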

[3] = tested on: Mycobacterium tuberculosis; test: Growth inhibition of Mycobacterium tuberculosis H37Ra ATCC 25177 at active stage at 6.25 ug/ml measured after 8 days by XTT dye based two fold dilution method relative to control; format: functional; settings: H37Ra ATCC 25177, 192 h, read-out: GI; outline: as §2
[4] = tested on: Mycobacterium tuberculosis; test: Growth inhibition of Mycobacterium tuberculosis H37Ra ATCC 25177 at dormant stage at 6.25 ug/ml measured after 12 days by XTT dye based two fold dilution method relative to control; format: functional; settings: H37Ra ATCC 25177, 288 h, read-out: GI; outline: as §2
Bacillus subtilis [5] = test: Growth inhibition of Bacillus subtilis NCIM 2079 at 30 ug/ml measured after 12 hrs relative to control; format: functional; settings: NCIM 2079, 12 h, read-out: GI; outline: as §1
[6] = Cytotoxicity against human PANC1 cells assessed as growth inhibition at 100 ug/ml measured after 48 hrs by MTT assay relative to control; format: toxicity, cell-based, PANC-1; settings: read-out: GI
[7] = tested on: Mycobacterium tuberculosis; test: Growth inhibition of Mycobacterium bovis BCG ATCC 35743 at dormant stage at 30 ug/ml measured after 12 days by nitrate reductase dye based two fold dilution method relative to control; format: functional; settings: BCG str. ATCC 35743, 288 h, read-out: GI
Outline: (§3)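 M. bovis BCG was grown in Dubos medium and assayed in Mycobacterium pheli minimal medium (pH 6.6), with compounds from DMSO stocks. Incubation lasted 8 days for active and 12 days for dormant cultures. Viability was read by nitrate reductase at 540 nm against cell-free blanks, with vehicle set as 100% growth. Primary screen was at 30, 10 and 3 µg/ml, in triplicate, mean ± SD. MIC was taken from dose-response curves.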

[8] = Antifungal activity against Cryptococcus neoformans NCIM 576 by standard agar method; format: functional
Outline: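 MICs determined by standard agar method; DMSO as solvent control.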

[9] = tested on: Mycobacterium tuberculosis; test: Growth inhibition of Mycobacterium bovis BCG ATCC 35743 at dormant stage at 25 ug/ml measured after 12 days by nitrate reductase dye based two fold dilution method relative to control; format: functional; settings: BCG str. ATCC 35743, 288 h, read-out: GI; outline: as §3
[10] = Cytotoxicity against human A549 cells measured after 48 hrs by MTT assay; format: toxicity, cell-based
[11] = tested on: Mycobacterium tuberculosis; test: Growth inhibition of Mycobacterium bovis BCG ATCC 35743 at dormant stage at 12.5 ug/ml measured after 12 days by nitrate reductase dye based two fold dilution method relative to control; format: functional; settings: BCG str. ATCC 35743, 288 h, read-out: GI
[12] = tested on: Mycobacterium tuberculosis; test: Growth inhibition of Mycobacterium tuberculosis H37Ra ATCC 25177 at active stage measured after 8 days by XTT dye based two fold dilution method; format: functional; settings: H37Ra ATCC 25177, 192 h; outline: as §2
[13] = Cytotoxicity against human THP1 cells assessed as growth inhibition at 100 ug/ml measured after 48 hrs by MTT assay relative to control; format: toxicity, cell-based, THP-1; settings: read-out: GI
Outline: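 MTT assay with 48 h compound exposure. THP-1 macrophages made by 24 h PMA treatment. Each concentration tested in triplicate in one experiment. % cytotoxicity = (control−test)/(control−blank)×100, with control = cells + DMSO and blank = medium without cells. IC50 from % survival versus concentration plots.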

[14] = tested on: Mycobacterium tuberculosis; test: Growth inhibition of Mycobacterium bovis BCG ATCC 35743 at dormant stage at 1.56 ug/ml measured after 12 days by nitrate reductase dye based two fold dilution method relative to control; format: functional; settings: BCG str. ATCC 35743, 288 h, read-out: GI; outline: as §3
[15] = Selectivity index, ratio of GI50 for HUVEC to MIC for Mycobacterium bovis BCG ATCC 35743 at dormant stage; settings: pooled result: one value given for 6 cell lines, strains, targets or settings
Outline: (§4)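 SI is the cell-line GI50 divided by the dormant-stage mycobacterial MIC. […] THP-1 macrophages were PMA-differentiated for 24 h.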

[16] = tested on: Mycobacterium tuberculosis; test: Growth inhibition of Mycobacterium bovis BCG ATCC 35743 at active stage at 50 ug/ml measured after 8 days by nitrate reductase dye based two fold dilution method relative to control; format: functional; settings: BCG str. ATCC 35743, 192 h, read-out: GI
[17] = tested on: Mycobacterium tuberculosis; test: Growth inhibition of Mycobacterium bovis BCG ATCC 35743 at active stage at 6.25 ug/ml measured after 8 days by nitrate reductase dye based two fold dilution method relative to control; format: functional; settings: BCG str. ATCC 35743, 192 h, read-out: GI; outline: as §3
[18] = Selectivity index, ratio of GI50 for human HeLa cells to MIC for Mycobacterium tuberculosis H37Ra ATCC 25177 at dormant stage; format: toxicity, cell-based; settings: read-out: Selectivity Index; outline: as §4
[19] = Selectivity index, ratio of GI50 for human THP1 cells to MIC for Mycobacterium tuberculosis H37Ra ATCC 25177 at dormant stage; format: toxicity, cell-based, THP-1; settings: read-out: Selectivity Index; outline: as §4

| SMILES | MIC (Bacillus subtilis [1]) [µg/mL] | inhibition of growth at 50 µg/mL [2] [%] | inhibition of growth at 6.25 µg/mL [3] [%] | inhibition of growth at 6.25 µg/mL [4] [%] | inhibition of growth at 30 µg/mL (Bacillus subtilis [5]) [%] | inhibition at 48 h, 100 ug/ml [6] [%] | inhibition of growth at 30 µg/mL [7] [%] | MIC [8] [µg/mL] | inhibition of growth at 25 µg/mL [9] [%] | GI50 at 48 h [10] [µg/mL] | inhibition of growth at 12.5 µg/mL [11] [%] | IC50 [12] [µg/mL] | IC90 [12] [µg/mL] | inhibition at 48 h, 100 ug/ml [13] [%] | inhibition of growth at 1.56 µg/mL [14] [%] | Selectivity Index [15] | inhibition of growth at 50 µg/mL [16] [%] | inhibition of growth at 6.25 µg/mL [17] [%] | selectivity ratio [18] | selectivity ratio [19] |
| --- | --- | --- | --- | --- | --- | --- | --- | --- | --- | --- | --- | --- | --- | --- | --- | --- | --- | --- | --- | --- |
| O=C(O)CN1C(=O)/C(=C/c2cc3cc(F)ccc3nc2Cl)SC1=S | > 30 | 83.2 | 11.3 | 7.26 | -5.15 | 20.8 | 28.2 | 25 (≈ 65.3 µM) | 99.8 | > 100 | 99.8 | > 30 | > 30 | 27.6 | 99.4 | – | – | – | – | – |
| COc1ccc2cc(/C=C3\SC(=S)NC3=O)c(Cl)nc2c1 | > 30 | 104 | 43.8 | 23.2 | 8.36 | 29.8 | 10.1 | 50 (≈ 148 µM) | 99.8 | > 100 | 98.8 | 5.7 (≈ 16.9 µM) | 21.1 (≈ 62.6 µM) | 26.7 | -29.2 | 60.2 | 99.9 | 96.6 | – | – |
| O=C1NC(=S)S/C1=C\c1cc2cc(F)ccc2nc1Cl | > 30 | 110 | 96.2 | 73.1 | -3.29 | 37.5 | 76.5 | 25 (≈ 77 µM) | 100 | > 100 | 100 | – | – | 26.3 | -2.98 | 18.9 | 99 | 99.5 | 5.6 | 5.6 |
| O=C1NC(=S)S/C1=C\c1cc2cc(Cl)ccc2nc1Cl | 9.33 (≈ 27.3 µM) | 86.4 | 102 | 89.5 | 101 | 25.2 | 99.2 | 100 (≈ 293 µM) | 100 | > 100 | 100 | 1.9 (≈ 5.57 µM) | 3.8 (≈ 11.1 µM) | 28.7 | 60.5 | 43.7 | 99.7 | 100 | 15.6 | 15.6 |
| CCOc1ccc2nc(Cl)c(/C=C3\SC(=S)NC3=O)cc2c1 | 28.4 (≈ 80.9 µM) | 93 | 104 | 102 | 98.5 | 30.1 | 94.5 | 50 (≈ 143 µM) | 100 | > 100 | 101 | 1.9 (≈ 5.42 µM) | 2.8 (≈ 7.98 µM) | 28.6 | 75.5 | 50 | 98.1 | 101 | 28.6 | 28.6 |
| Cc1cccc2cc(/C=C3\SC(=S)N(CC(=O)O)C3=O)c(Cl)nc12 | > 30 | 102 | 12.9 | -2.45 | -24.5 | 5.9 | 70 | 150 (≈ 396 µM) | – | > 100 | – | 21.2 (≈ 56 µM) | 27.3 (≈ 72.1 µM) | 32.3 | – | – | – | – | 5 | 5 |
| Cc1cccc2cc(/C=C3\SC(=S)NC3=O)c(Cl)nc12 | > 30 | 99.8 | 48.4 | 38.3 | 6.66 | 30.9 | 60.5 | 100 (≈ 312 µM) | 101 | > 100 | 95.4 | 4.8 (≈ 15 µM) | 18.2 (≈ 56.7 µM) | 13.2 | -20.5 | 10.4 | 98.4 | 87.8 | 7.8 | 7.8 |
| COc1ccc2nc(Cl)c(/C=C3\SC(=S)NC3=O)cc2c1 | > 30 | 90.5 | 55.2 | 27.4 | 21.2 | 24.9 | -6.75 | 100 (≈ 297 µM) | 81.6 | > 100 | 93.8 | 6.9 (≈ 20.5 µM) | 14.3 (≈ 42.5 µM) | 26.3 | -28.8 | 14.7 | 97.3 | 95.7 | 20.8 | 20.8 |
